Columns and labels:
[1] = Single ascending dose part; type: in vivo, human
Summary of the method: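 Healthy men in an interlocking two-cohort, four-period crossover. Each period was randomized 3:1 (6 active, 2 placebo); each participant received three ascending single oral doses and one placebo, each after a moderate-fat meal (~600 calories, ~30% fat). Two sentinel participants per period were dosed first, with a 24-h safety review before the rest. Monitoring covered AEs, vitals, ECGs, labs, physical exams, and GI/hepatobiliary abnormalities. AEs were MedDRA-coded and summarized descriptively.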

[2] = Relative bioavailability study: safety and tolerability; type: in vivo, human
[3] = Part 1, across all drug doses in the 20 participants

C=C(C)[C@@H]1CC[C@]2(NCCN3CCS(=O)(=O)CC3)CC[C@]3(C)[C@H](CC[C@@H]4[C@@]5(C)CC=C(C6=CC[C@@](CF)(C(=O)O)CC6)C(C)(C)[C@@H]5CC[C@]43C)[C@@H]12 [GSK3640254]
most common AEs: contact dermatitis, number of events [1, 3]: five | most common AEs: diarrhea, number of events [1, 3]: four | most common AEs: dizziness, number of events [1, 3]: four | most common AEs: headache, number of events [1, 3]: eight | most common AEs: nasopharyngitis, number of events [1, 3]: three | participants reporting GI AEs ([1]; Part 1, eleven GI AEs in six participants): 30% | adverse drug reactions, number ([1]; across both parts of the study (total includes placebo periods per Table 3)): 12 | trends in laboratory values or vital sign parameters ([1]; across doses in either part of the study): no clinically significant trends in laboratory values or vital sign parameters | deaths or serious AEs ([1]; single and multiple ascending doses): no deaths or serious AEs were reported | Adverse event: Any event ([1]; single dose 1 mg (N = 6)): 3 (50) n (%) | Adverse event: Contact dermatitis ([1]; single dose 1 mg (N = 6)): 1 (17) n (%) | Adverse event: Cough ([1]; single dose 1 mg (N = 6)): 0 n (%) | Adverse event: Diarrhea ([1]; single dose 1 mg (N = 6)): 0 n (%) | Adverse event: Dizziness ([1]; single dose 1 mg (N = 6)): 1 (17) n (%) | Adverse event: Gastrointestinal disorders ([1]; single dose 1 mg (N = 6)): 1 (17) n (%) | Adverse event: Headache ([1]; single dose 1 mg (N = 6)): 1 (17) n (%) | Adverse event: Increased transaminases ([1]; single dose 1 mg (N = 6)): 0 n (%) | Adverse event: Nasal obstruction ([1]; single dose 1 mg (N = 6)): 0 n (%) | Adverse event: Nasopharyngitis ([1]; single dose 1 mg (N = 6)): 0 n (%) | Adverse event: Nightmare ([1]; single dose 1 mg (N = 6)): 0 n (%) | Adverse event: Viral infection ([1]; single dose 1 mg (N = 6)): 0 n (%) | Adverse event: Vomiting ([1]; single dose 1 mg (N = 6)): 0 n (%) | Adverse event: Any event ([1]; single dose 3 mg (N = 6)): 2 (33) n (%) | Adverse event: Contact dermatitis ([1]; single dose 3 mg (N = 6)): 1 (17) n (%) | Adverse event: Cough ([1]; single dose 3 mg (N = 6)): 0 n (%) | Adverse event: Diarrhea ([1]; single dose 3 mg (N = 6)): 0 n (%) | Adverse event: Dizziness ([1]; single dose 3 mg (N = 6)): 1 (17) n (%) | Adverse event: Gastrointestinal disorders ([1]; single dose 3 mg (N = 6)): 0 n (%) | Adverse event: Headache ([1]; single dose 3 mg (N = 6)): 0 n (%) | Adverse event: Increased transaminases ([1]; single dose 3 mg (N = 6)): 0 n (%) | Adverse event: Nasal obstruction ([1]; single dose 3 mg (N = 6)): 0 n (%) | Adverse event: Nasopharyngitis ([1]; single dose 3 mg (N = 6)): 0 n (%) | Adverse event: Nightmare ([1]; single dose 3 mg (N = 6)): 1 (17) n (%) | Adverse event: Viral infection ([1]; single dose 3 mg (N = 6)): 0 n (%) | Adverse event: Vomiting ([1]; single dose 3 mg (N = 6)): 0 n (%) | Adverse event: Any event ([1]; single dose 10 mg (N = 6)): 4 (67) n (%) | Adverse event: Contact dermatitis ([1]; single dose 10 mg (N = 6)): 1 (17) n (%) | Adverse event: Cough ([1]; single dose 10 mg (N = 6)): 1 (17) n (%) | Adverse event: Diarrhea ([1]; single dose 10 mg (N = 6)): 1 (17) n (%) | Adverse event: Dizziness ([1]; single dose 10 mg (N = 6)): 1 (17) n (%) | Adverse event: Gastrointestinal disorders ([1]; single dose 10 mg (N = 6)): 1 (17) n (%) | Adverse event: Headache ([1]; single dose 10 mg (N = 6)): 1 (17) n (%) | Adverse event: Increased transaminases ([1]; single dose 10 mg (N = 6)): 0 n (%) | Adverse event: Nasal obstruction ([1]; single dose 10 mg (N = 6)): 1 (17) n (%) | Adverse event: Nasopharyngitis ([1]; single dose 10 mg (N = 6)): 1 (17) n (%) | Adverse event: Nightmare ([1]; single dose 10 mg (N = 6)): 0 n (%) | Adverse event: Viral infection ([1]; single dose 10 mg (N = 6)): 1 (17) n (%) | Adverse event: Vomiting ([1]; single dose 10 mg (N = 6)): 0 n (%) | Adverse event: Any event ([1]; single dose 30 mg (N = 6)): 3 (50) n (%) | Adverse event: Contact dermatitis ([1]; single dose 30 mg (N = 6)): 0 n (%) | Adverse event: Cough ([1]; single dose 30 mg (N = 6)): 0 n (%) | Adverse event: Diarrhea ([1]; single dose 30 mg (N = 6)): 1 (17) n (%) | Adverse event: Dizziness ([1]; single dose 30 mg (N = 6)): 0 n (%) | Adverse event: Gastrointestinal disorders ([1]; single dose 30 mg (N = 6)): 1 (17) n (%) | Adverse event: Headache ([1]; single dose 30 mg (N = 6)): 1 (17) n (%) | Adverse event: Increased transaminases ([1]; single dose 30 mg (N = 6)): 0 n (%) | Adverse event: Nasal obstruction ([1]; single dose 30 mg (N = 6)): 0 n (%) | Adverse event: Nasopharyngitis ([1]; single dose 30 mg (N = 6)): 0 n (%) | Adverse event: Nightmare ([1]; single dose 30 mg (N = 6)): 0 n (%) | Adverse event: Viral infection ([1]; single dose 30 mg (N = 6)): 0 n (%) | Adverse event: Vomiting ([1]; single dose 30 mg (N = 6)): 0 n (%) | Adverse event: Any event ([1]; single dose 100 mg (N = 6)): 3 (50) n (%) | Adverse event: Contact dermatitis ([1]; single dose 100 mg (N = 6)): 0 n (%) | Adverse event: Cough ([1]; single dose 100 mg (N = 6)): 1 (17) n (%) | Adverse event: Diarrhea ([1]; single dose 100 mg (N = 6)): 2 (33) n (%) | Adverse event: Dizziness ([1]; single dose 100 mg (N = 6)): 0 n (%) | Adverse event: Gastrointestinal disorders ([1]; single dose 100 mg (N = 6)): 2 (33) n (%) | Adverse event: Headache ([1]; single dose 100 mg (N = 6)): 2 (33) n (%) | Adverse event: Increased transaminases ([1]; single dose 100 mg (N = 6)): 0 n (%) | Adverse event: Nasal obstruction ([1]; single dose 100 mg (N = 6)): 0 n (%) | Adverse event: Nasopharyngitis ([1]; single dose 100 mg (N = 6)): 1 (17) n (%) | Adverse event: Nightmare ([1]; single dose 100 mg (N = 6)): 0 n (%) | Adverse event: Viral infection ([1]; single dose 100 mg (N = 6)): 1 (17) n (%) | Adverse event: Vomiting ([1]; single dose 100 mg (N = 6)): 2 (33) n (%) | Adverse event: Any event ([1]; single dose 200 mg (N = 6)): 4 (67) n (%) | Adverse event: Contact dermatitis ([1]; single dose 200 mg (N = 6)): 1 (17) n (%) | Adverse event: Cough ([1]; single dose 200 mg (N = 6)): 0 n (%) | Adverse event: Diarrhea ([1]; single dose 200 mg (N = 6)): 0 n (%) | Adverse event: Dizziness ([1]; single dose 200 mg (N = 6)): 0 n (%) | Adverse event: Gastrointestinal disorders ([1]; single dose 200 mg (N = 6)): 0 n (%) | Adverse event: Headache ([1]; single dose 200 mg (N = 6)): 1 (17) n (%) | Adverse event: Increased transaminases ([1]; single dose 200 mg (N = 6)): 1 (17) n (%) | Adverse event: Nasal obstruction ([1]; single dose 200 mg (N = 6)): 0 n (%) | Adverse event: Nasopharyngitis ([1]; single dose 200 mg (N = 6)): 0 n (%) | Adverse event: Nightmare ([1]; single dose 200 mg (N = 6)): 0 n (%) | Adverse event: Viral infection ([1]; single dose 200 mg (N = 6)): 0 n (%) | Adverse event: Vomiting ([1]; single dose 200 mg (N = 6)): 0 n (%) | Adverse event: Any event ([1]; single dose 400 mg (N = 6)): 4 (67) n (%) | Adverse event: Contact dermatitis ([1]; single dose 400 mg (N = 6)): 1 (17) n (%) | Adverse event: Cough ([1]; single dose 400 mg (N = 6)): 0 n (%) | Adverse event: Diarrhea ([1]; single dose 400 mg (N = 6)): 0 n (%) | Adverse event: Dizziness ([1]; single dose 400 mg (N = 6)): 0 n (%) | Adverse event: Gastrointestinal disorders ([1]; single dose 400 mg (N = 6)): 1 (17) n (%) | Adverse event: Headache ([1]; single dose 400 mg (N = 6)): 2 (33) n (%) | Adverse event: Increased transaminases ([1]; single dose 400 mg (N = 6)): 0 n (%) | Adverse event: Nasal obstruction ([1]; single dose 400 mg (N = 6)): 0 n (%) | Adverse event: Nasopharyngitis ([1]; single dose 400 mg (N = 6)): 1 (17) n (%) | Adverse event: Nightmare ([1]; single dose 400 mg (N = 6)): 0 n (%) | Adverse event: Viral infection ([1]; single dose 400 mg (N = 6)): 0 n (%) | Adverse event: Vomiting ([1]; single dose 400 mg (N = 6)): 0 n (%) | Adverse event: Any event ([1]; single dose 700 mg (N = 6)): 1 (17) n (%) | Adverse event: Contact dermatitis ([1]; single dose 700 mg (N = 6)): 0 n (%) | Adverse event: Cough ([1]; single dose 700 mg (N = 6)): 0 n (%) | Adverse event: Diarrhea ([1]; single dose 700 mg (N = 6)): 0 n (%) | Adverse event: Dizziness ([1]; single dose 700 mg (N = 6)): 1 (17) n (%) | Adverse event: Gastrointestinal disorders ([1]; single dose 700 mg (N = 6)): 0 n (%) | Adverse event: Headache ([1]; single dose 700 mg (N = 6)): 0 n (%) | Adverse event: Increased transaminases ([1]; single dose 700 mg (N = 6)): 0 n (%) | Adverse event: Nasal obstruction ([1]; single dose 700 mg (N = 6)): 0 n (%) | Adverse event: Nasopharyngitis ([1]; single dose 700 mg (N = 6)): 0 n (%) | Adverse event: Nightmare ([1]; single dose 700 mg (N = 6)): 0 n (%) | Adverse event: Viral infection ([1]; single dose 700 mg (N = 6)): 0 n (%) | Adverse event: Vomiting ([1]; single dose 700 mg (N = 6)): 0 n (%) | changes in laboratory values, vital signs, or ECG parameters ([2]; in vivo): No clinically significant changes in laboratory values, vital signs, or ECG parameters | participants reporting at least one AE ([2]; of the 14 total participants, all mild): 50%

Source: article PMC7670640 (Pharmacology Research & Perspectives, 2020)
